The source of these data is ChEMBL document CHEMBL3616466, “Pyrazolo[3,4-h]quinolines promising photosensitizing agents in the treatment of cancer” (Eur J Med Chem, 2015).

As usually defined, the GI50 is the concentration at which growth is held to half of that of the control.

Type in all cases: functional
Experiment [1] concerns HL-60. In words: Photocytotoxicity against human HL60 cells assessed as growth inhibition at 2.5 J/cm'2 irradiation for 30 mins followed by drug treated for 72 hrs by MTT assay. The note with it: HL-60, light or radiation study. An outline of the steps:
(§1)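 Cells seeded at 5 × 10³ per well and pre-incubated 24 h. Drug dilutions in HBSS (pH 7.2, from DMSO stock) added for 30 min at 37 °C, then UV-A irradiation at the stated dose. Drug solution then replaced with culture medium and plates incubated 72 h. Viability by MTT; GI50 from concentration series.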

In experiment [2] the test system is A549. In words: Cytotoxicity against human A549 cells assessed as growth inhibition after 72 hrs by MTT assay. The note with it: A549, 72 h. An outline of the steps: (§2)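 Cells (5 × 10³ per well) pre-incubated 24 h at 37 °C, 5% CO₂, then exposed in the dark to serial concentrations diluted from DMSO stock into complete medium for 72 h at 37 °C. Viability read by MTT; GI50 derived. LoVo in Ham's F-12, MCF-7 and A-549 in DMEM, all with 10% FBS and penicillin/streptomycin.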
Background: Tetrazolium assays rely on reduction of a dye to a coloured formazan, in cell work by metabolically active cells.

Experiment [3] relates to A549. Description: Photocytotoxicity against human A549 cells assessed as growth inhibition at 2.5 J/cm'2 irradiation for 30 mins followed by drug treated for 72 hrs by MTT assay. The conditions noted are these: A549, light or radiation study. An outline of the steps:
as §1

Experiment [4] deals with A549. In words: Photocytotoxicity against human A549 cells assessed as growth inhibition at 3.75 J/cm'2 irradiation for 30 mins followed by drug treated for 72 hrs by MTT assay. The note with it: A549, light or radiation study. An outline of the steps:
as §1

For experiment [5], the system named is LoVo. In words: Photocytotoxicity against human LoVo cells assessed as growth inhibition at 3.75 J/cm'2 irradiation for 30 mins followed by drug treated for 72 hrs by MTT assay. The conditions noted are these: light or radiation study. An outline of the steps: as §1
Experiment [6] concerns Jurkat. Description: Photocytotoxicity against human Jurkat cells assessed as growth inhibition at 2.5 J/cm'2 irradiation for 30 mins followed by drug treated for 72 hrs by MTT assay. The conditions noted are these: light or radiation study. An outline of the steps: as §1
The test system of experiment [7] is MCF7. In words: Photocytotoxicity against human MCF7 cells assessed as growth inhibition at 3.75 J/cm'2 irradiation for 30 mins followed by drug treated for 72 hrs by MTT assay. The note with it: MCF7, light or radiation study. An outline of the steps:
as §1

Experiment [8] deals with LoVo. In words: Cytotoxicity against human LoVo cells assessed as growth inhibition after 72 hrs by MTT assay. Summed up:
as §2

Experiment [9] deals with HL-60. Description: Photocytotoxicity against human HL60 cells assessed as growth inhibition at 1.25 J/cm'2 irradiation for 30 mins followed by drug treated for 72 hrs by MTT assay. The note with it: HL-60, light or radiation study. An outline of the steps:
as §1

Experiment [10] concerns Jurkat. Description: Photocytotoxicity against human Jurkat cells assessed as growth inhibition at 1.25 J/cm'2 irradiation for 30 mins followed by drug treated for 72 hrs by MTT assay. The note with it: light or radiation study. An outline of the steps: as §1
In experiment [11] the test system is MCF7. In words: Photocytotoxicity against human MCF7 cells assessed as growth inhibition at 2.5 J/cm'2 irradiation for 30 mins followed by drug treated for 72 hrs by MTT assay. The conditions noted are these: MCF7, light or radiation study. An outline of the steps: as §1
Experiment [12] concerns LoVo. Description: Photocytotoxicity against human LoVo cells assessed as growth inhibition at 2.5 J/cm'2 irradiation for 30 mins followed by drug treated for 72 hrs by MTT assay. The conditions noted are these: light or radiation study. An outline of the steps: as §1
In experiment [13] the test system is HL-60. Description: Cytotoxicity against human HL60 cells assessed as growth inhibition after 72 hrs by MTT assay. The note with it: HL-60, 72 h.
Experiment [14] has as its system MCF7. In words: Cytotoxicity against human MCF7 cells assessed as growth inhibition after 72 hrs by MTT assay. The conditions noted are these: MCF7, 72 h. An outline of the steps: as §2
Experiment [15] concerns Jurkat. In words: Cytotoxicity against human Jurkat cells assessed as growth inhibition after 72 hrs by MTT assay.

Consider `COc1nc2c(cc1S(=O)(=O)c1ccccc1)CCc1c-2cnn1-c1cccc(Cl)c1`, for which the GI50 in the experiment on HL-60 [1] was 0.53 µM; with A549 [2], over 20 µM; in the experiment with A549 [3], 13.3 µM; in the experiment on A549 [4], 6.61 µM; in the experiment with LoVo [5] it was 2.99 µM; in the experiment with Jurkat [6], 1.34 µM. Moreover, the GI50 is 2.52 µM with MCF7 [7]; over 20 µM in the experiment with LoVo [8]; 3.42 µM in the experiment with HL-60 [9]; 1.95 µM in the experiment with Jurkat [10]; 5.15 µM in the experiment on MCF7 [11]; 9.84 µM in the experiment on LoVo [12]. Besides, the GI50 was over 20 µM in the experiment on HL-60 [13], over 20 µM in the experiment with MCF7 [14] and 13.2 µM in the experiment on Jurkat [15].
Take `O=c1c(S(=O)(=O)c2ccccc2)cc2c(n1Cc1ccccc1)-c1cnn(-c3ccc(Cl)cc3)c1CC2`: the GI50 is 7.17 µM in the experiment with HL-60 [1]; over 20 µM in the experiment with A549 [2]; over 20 µM in the experiment with A549 [3]; 6.64 µM with A549 [4]; 3.72 µM in the experiment with LoVo [5]; 4.97 µM in the experiment on Jurkat [6]. For the same compound, the GI50 with MCF7 [7] is 9.89 µM; in the experiment with LoVo [8] it was over 20 µM; with HL-60 [9], over 20 µM; with Jurkat [10] it was over 20 µM; with MCF7 [11] it was over 20 µM; in the experiment with LoVo [12] it was 11.1 µM. Moreover, the values for the GI50 in the experiment with HL-60 [13], with MCF7 [14] and in the experiment with Jurkat [15] were 11.6 µM, over 20 µM and 13.6 µM, respectively.
As for `CCOC(=O)c1cc2c([nH]c1=O)-c1cnn(-c3ccc(Cl)cc3)c1CC2`, the GI50 with HL-60 [1] was over 20 µM; with A549 [2], 5 µM; in the experiment with A549 [3] it was over 20 µM; with A549 [4], over 20 µM; in the experiment on LoVo [5], over 20 µM; with Jurkat [6], over 20 µM. Also, the GI50 with MCF7 [7] is 9.85 µM; in the experiment on LoVo [8] it was over 20 µM; in the experiment with HL-60 [9], over 20 µM; in the experiment on Jurkat [10], over 20 µM; in the experiment on MCF7 [11], 7.32 µM; with LoVo [12], over 20 µM. The GI50 in the experiment with HL-60 [13] is over 20 µM; in the experiment with MCF7 [14], 6.38 µM; in the experiment with Jurkat [15], over 20 µM.
On to `COc1nc2c(cc1S(=O)(=O)c1ccccc1)CCc1c-2cnn1-c1ccccc1Cl`, for which the GI50 in the experiment with HL-60 [1] is 0.81 µM; in the experiment on A549 [2], over 20 µM; in the experiment with A549 [3], 14.3 µM; in the experiment with A549 [4] it was 4.8 µM; with LoVo [5], 1.78 µM; in the experiment with Jurkat [6] it was 0.9 µM. For the same compound, the GI50 is 1.59 µM with MCF7 [7]; over 20 µM in the experiment on LoVo [8]; 3.78 µM in the experiment with HL-60 [9]; 1.93 µM in the experiment on Jurkat [10]; 3.13 µM in the experiment with MCF7 [11]; 5.73 µM with LoVo [12]. Also, the results for the GI50 in the experiment on HL-60 [13], with MCF7 [14] and with Jurkat [15] were 7.17 µM, over 20 µM and 9.8 µM, respectively.
Regarding `COc1ccc(-n2ncc3c4nc(OC)c(S(=O)(=O)c5ccccc5)cc4ccc32)cc1`, the GI50 was 0.76 µM in the experiment with HL-60 [1]; over 20 µM in the experiment with A549 [2]; 0.35 µM in the experiment with A549 [3]; 0.09 µM in the experiment on A549 [4]; 0.16 µM in the experiment on LoVo [5]; 0.54 µM in the experiment with Jurkat [6]. The GI50 is 0.59 µM in the experiment on MCF7 [7]; over 20 µM in the experiment with LoVo [8]; 0.99 µM in the experiment with HL-60 [9]; 1.5 µM in the experiment on Jurkat [10]; 1.23 µM with MCF7 [11]; 0.42 µM in the experiment with LoVo [12]. Moreover, the GI50 with HL-60 [13] was over 20 µM; in the experiment with MCF7 [14] it was 16.2 µM; in the experiment on Jurkat [15] it was over 20 µM.
For the compound `COc1nc2c(ccc3c2cnn3-c2ccc(Cl)cc2)cc1S(=O)(=O)c1ccccc1`, the GI50 with HL-60 [1] is 1.2 µM; in the experiment on A549 [2] it was 4.6 µM; with A549 [3] it was 3.09 µM; in the experiment on A549 [4], 0.75 µM; with LoVo [5], 0.71 µM; with Jurkat [6], 0.96 µM. The GI50 was 3.23 µM in the experiment with MCF7 [7]; over 20 µM in the experiment on LoVo [8]; 2.16 µM in the experiment on HL-60 [9]; 4.23 µM with Jurkat [10]; 5.36 µM in the experiment with MCF7 [11]; 1.43 µM in the experiment on LoVo [12]. For the same compound, the GI50 in the experiment with HL-60 [13] was over 20 µM; in the experiment with MCF7 [14], 7.51 µM; in the experiment on Jurkat [15], over 20 µM.
Take `COc1ccc(-n2ncc3c4[nH]c(=O)c(S(=O)(=O)c5ccccc5)cc4ccc32)cc1`: the GI50 in the experiment on HL-60 [1] is over 20 µM; in the experiment on A549 [2], 6.56 µM; in the experiment with A549 [3] it was 5.39 µM; in the experiment with A549 [4] it was 4.26 µM; in the experiment with LoVo [5], over 20 µM; with Jurkat [6], over 20 µM. Further, the GI50 in the experiment with MCF7 [7], in the experiment on LoVo [8], with HL-60 [9], in the experiment on Jurkat [10], with MCF7 [11] and in the experiment on LoVo [12] was over 20 µM in each case. The GI50 in the experiment on HL-60 [13] is over 20 µM; in the experiment on MCF7 [14] it was 8.36 µM; in the experiment on Jurkat [15], over 20 µM.
Consider `COc1nc2c(cc1S(=O)(=O)c1ccccc1)CCc1c-2cnn1Cc1ccccc1`, for which the GI50 in the experiment on HL-60 [1] was 1.3 µM; with A549 [2] it was over 20 µM; with A549 [3] it was 10.4 µM; in the experiment on A549 [4] it was 5.74 µM; in the experiment with LoVo [5] it was 1.41 µM; in the experiment on Jurkat [6], 1.4 µM. Further, the GI50 in the experiment on MCF7 [7] was 3.05 µM; with LoVo [8], over 20 µM; with HL-60 [9], 3.83 µM; in the experiment on Jurkat [10] it was 2.48 µM; in the experiment on MCF7 [11], 4 µM; in the experiment on LoVo [12], 5.32 µM. The GI50 in the experiment with HL-60 [13] was 6.1 µM; in the experiment with MCF7 [14], over 20 µM; with Jurkat [15], 8.43 µM.
For the compound `Cn1c2c(cc(S(=O)(=O)c3ccccc3)c1=O)CCc1c-2cnn1-c1cccc(Cl)c1`, the GI50 with HL-60 [1] is 2.44 µM; in the experiment with A549 [2] it was over 20 µM; in the experiment on A549 [3], over 20 µM; with A549 [4], 8.4 µM; with LoVo [5], 7.54 µM; in the experiment on Jurkat [6] it was 2.81 µM. Further, the GI50 was 9.01 µM with MCF7 [7]; over 20 µM in the experiment with LoVo [8]; over 20 µM with HL-60 [9]; over 20 µM with Jurkat [10]; 12.7 µM in the experiment with MCF7 [11]; 13.1 µM with LoVo [12]. For the same compound, the results for the GI50 in the experiment on HL-60 [13], in the experiment on MCF7 [14] and in the experiment on Jurkat [15] were over 20 µM, over 20 µM and 11.3 µM, respectively.
Turning to `COc1nc2c(cc1S(=O)(=O)c1ccccc1)CCc1c-2cnn1-c1ccccc1`, the GI50 in the experiment on HL-60 [1] was 0.79 µM; with A549 [2], over 20 µM; in the experiment on A549 [3], 7.56 µM; with A549 [4], 2.89 µM; with LoVo [5], 1.1 µM; in the experiment with Jurkat [6], 0.71 µM. The GI50 was 1.84 µM with MCF7 [7]; over 20 µM in the experiment with LoVo [8]; 2.83 µM in the experiment on HL-60 [9]; 3.65 µM with Jurkat [10]; 2.47 µM in the experiment with MCF7 [11]; 3.14 µM in the experiment on LoVo [12]. The GI50 was over 20 µM with HL-60 [13], over 20 µM in the experiment with MCF7 [14] and 12.1 µM in the experiment with Jurkat [15].
